# High-throughput results deposited in PubChem BioAssay by several laboratories.
# The sample as a whole holds a higher share of hits than the screen did.
# UPR XBP1 act: activators of adaptive arm of unfolded protein response (XBP1); CHO-XBP1 luciferase reporter, IRE1-XBP1 UPR activation, luminescence; percent of tunicamycin response, DMSO as zero; activation, % at 20 µM; 330,000 compounds, 0.33% hits; AID 463104;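 active = versus positive control, 20 µM dose yields 30% or more activation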;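 note: 100% = tunicamycin at 10 µg/mL and 0% = DMSO only wells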
#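 assay system = CHO-XBP1 luciferase reporter cells | amount = 1000 cells/well | buffer or medium = F12 plus 10% FBS | compound dosing = single point, 20 µM final compound, 1% DMSO | incubation = 16-18 h cell attachment at 37 °C, then 6 h compound exposure | detection = Steady-Glo luminescence read | controls = tunicamycin 10 µg/mL and vehicle-only wells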
# CHOP inh: blocks CHOP induction under ER stress | CHO-K1 CHOP-promoter luciferase, tunicamycin-induced, 15-18 h | inhibition, % at 10 µM | 220,000 compounds, 3.8% hits;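 active = compounds that reduced the stress-induced luciferase reporter signal by more than about 70% of percent inhibition, limit read from the data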;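 note: 0% = tunicamycin plus vehicle and 100% = wells without tunicamycin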
# GAA850 FXN act: frataxin GAA850 promoter activation. HEK293 lucGAA850 FXN promoter luciferase reporter, 24 h; percent of 10 µM SAHA response. activation, % at 6 µM. 360,000 compounds, 0.56% hits;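 active = activation above the average of all compounds screened plus 3 SD, cutoff fixed separately per campaign, cut at about 7.5% in these data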;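 note: 0% = DMSO wells and 100% = 10 µM SAHA wells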
# CHOP UPR activ: activators of apoptotic arm of unfolded protein response (CHOP); CHO-CHOP luciferase reporter, UPR activation, luminescence; percent of tunicamycin response over DMSO baseline; activation, % at 10 µM; 330,000 compounds, 0.34% hits;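 active = at 10 µM dose, activation of 40% or more, normalized to positive control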;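 note: 100% = tunicamycin at 10 µg/mL and 0% = DMSO alone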
#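 Evaluation: % reporter activation, DMSO baseline versus tunicamycin full activation; System: CHO-CHOP luciferase reporter cell line; Input: 500 cells/well; Incubation: 6 h compound treatment, 37 °C; Measured by: Steady-Glo luciferase luminescence; Dosing: one dose, 10 µM in 0.5% DMSO; Buffer or medium: F12 medium, 10% FBS; Benchmarks: positive tunicamycin 10 µg/mL, negative DMSO alone.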
# GAA30 counter: counter-screen for GAA850 frataxin promoter activators: GAA30 promoter activation; 1,900 compounds, 66% hits; activation, % at 6 µM; HEK293 lucGAA30 FXN promoter luciferase, 24 h; DMSO = 0%, 5 µM ipriflavone = 100%; shares compounds with GAA850 FXN act;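 active = mean activation above the mean of solvent-only control wells plus 3 SD, cut at about 22% in these data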;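 note: counterscreen of GAA850 promoter hits where activity marks nonselective or luminescence artifacts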
# GAA850 confirm: GAA850 FXN promoter activation confirmation. 1,900 compounds, 86% hits. activation, % at 6 µM. shares compounds with GAA850 FXN act. AID 588351. HEK293 lucGAA850 FXN promoter luciferase reporter, 24 h; 100% = activation by SAHA;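 active = mean activation above a set limit taken from the primary screen, cut at about 8% in these data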;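 note: 0% = DMSO wells and 100% = 10 µM SAHA wells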
# The depositor's hits bear a star; / = no result shown; ! = not confirmed by another sample.
SMILES,UPR XBP1 act,CHOP inh,GAA850 FXN act,CHOP UPR activ,GAA30 counter,GAA850 confirm
O=C1Nc2ccccc2/C1=N\N=C\c1ccc(O)c(O)c1,-2.2,63.1,2.1,-1.9,/,/
Cc1cccc(OCCCC(=O)Nc2ccc(N(C)C)cc2)c1,-1.6,1.2,4.0,6.3,/,/
CC(=O)Nc1cc(-c2cccc(N)c2)cn2c(-c3ccccc3)cnc12,/,/,-2.3,/,/,/
CCOC(=O)/C(C#N)=C/Nc1ccccc1OC,2.3,-29.7,8.0*,1.5,91.8*,28.5*
COc1ccc(NC(=O)C2(C)CCN2Cc2ccccc2Cl)cc1OC (configuration not stated),/,/,0.7,/,/,/
O=C(OC(C(=O)Nc1ccc(Cl)cc1C(F)(F)F)c1ccccc1)c1c(Cl)cccc1Cl (configuration not stated),0.5,28.5,11.4*,-1.2,17.8,10.6*
COc1cccc(C(=O)Nc2cc3c(cc2Cl)OCCCO3)c1,0.7,-14.6,7.9*,3.6,101.4*,31.8*
N#CC(=C1CCCC1)c1nc(-c2ccccc2)cs1,5.3,15.8,9.5*,5.7,111.0*,39.1*
CCOc1ccc(C2=C(C=C(C#N)C#N)C(c3ccccc3)c3ccccc3O2)cc1 (configuration not stated),0.0,4.5,3.0,1.5,/,/
Cn1c(SCc2cccc(Br)c2)nc2ccccc2c1=O,-3.8,/,-0.2,2.9,/,/
CC1(C(=O)NS(=O)(=O)c2ccccc2)CCN1C(=O)COc1ccc(Cl)cc1 (configuration not stated),/,/,1.5,/,/,/
CCCCn1cnc2c(SCc3ccc(Br)cc3)nc(N)nc21,/,/,7.8*,/,29.3*,18.0*
N#C/C(=C\c1cn(CCOc2ccccc2)c2ccccc12)C(=O)NCc1ccco1,1.3,51.9,0.2,1.2,/,/
COc1cc(O)c2c(=O)c(-c3ccc(O[C@@H]4O[C@H](CO)[C@@H](O)[C@H](O)[C@H]4O)cc3)coc2c1,4.0,/,9.0*,11.9,107.9*,30.8*
O=C(Nc1ccc(F)cc1)Nc1ccc(N2CCOCC2)c2nonc12,7.7,-25.9,8.2*,0.1,102.8*,31.8*
COc1ccc(C(O)c2ncc(-c3ccc4ccccc4c3)[nH]2)cc1F (configuration not stated),/,/,-0.5,/,/,/
CCOC(=O)c1sc(NC(=O)CCN2CCCCCC2)c(C(=O)OCC)c1C,1.3,21.5,10.4*,2.7,14.8,7.0
O=C(CSc1ncn[nH]1)Nc1c(F)cc(F)cc1Br,-1.7,-15.2,13.9*,-0.3,4.1,0.4
O=C(NCc1cccnc1)c1cc(C2CCCCN2S(=O)(=O)c2cccc3cccnc23)on1 (configuration not stated),/,/,0.5,/,/,/
Cc1ccc(C(=O)NCCc2csc(-c3cccnc3)n2)cc1,2.7,24.4,19.9*,1.3,76.4*,27.3*
CCOc1c(Br)cc(C(=O)Nc2cccc(S(=O)(=O)N3CCOCC3)c2)cc1OC,/,/,0.3,/,/,/
COc1ccc(N2C(=O)CS(=O)C(c3ccccc3)C2=O)cc1 (configuration not stated),8.1,-4.3,5.2,12.1,/,/
Nc1c(-c2ccccc2)cnc2c(-c3ccccc3)cnn12,-7.8,/,8.4*,-2.4,90.5*,35.0*
COc1ccc(CNC(=O)c2c(-c3cc(Cl)c(OC)c(Cl)c3)noc2C)cc1,1.2,47.1,10.0*,2.0,16.6,10.6*
CCNC(=O)C1(C)CCN(C(=O)c2c(-c3ccccc3)noc2C)C1 (configuration not stated),/,/,1.1,/,/,/
SMILES,UPR XBP1 act,CHOP inh,GAA850 FXN act,CHOP UPR activ,GAA30 counter,GAA850 confirm
CC(C)(C)c1ccc(/C=C/C(=O)Nc2nncs2)cc1,2.3,-18.6,7.6*,6.4,107.9*,39.3*
COC(=O)Nc1ccc(OCc2ccccc2)cc1,-4.2,10.9,10.0*,2.3,89.3*,32.3*
Cc1cccc(Nc2nc(-c3ccc(O)cc3O)cs2)n1,1.9,/,1.3,4.8,/,/
O=C(NC1CCCCC1)C(=O)c1c[nH]c2ccccc12,2.6,/,8.3*,3.9,84.9*,27.7*
CC(=O)Nc1ccc(NC(=O)CSc2ccccn2)cc1,-1.5,-14.6,-0.2,0.1,/,/
COc1ccc(NC(=O)COc2ccc(/C=N/n3c(C)nnc3C)cc2OC)cc1,-0.7,-28.5,8.0*,0.4,37.0*,12.4*
N#C/C(=C/c1ccc(-c2ccc([N+](=O)[O-])cc2)o1)C(=O)Nc1nc(-c2cccs2)cs1,/,/,0.4,/,/,/
CC(=O)NCCNC(=O)Cn1nnc(-c2ccccc2)c1COc1ccc2ccccc2c1,/,/,2.2,/,/,/
Cc1ccccc1-c1nnc(-c2cccs2)o1,2.4,-9.2,8.0*,4.6,105.7*,30.1*
CCCCCn1c(=NC(=O)c2ccco2)c(C(=O)OCC)cc2c(=O)n3ccccc3nc21,-3.2,36.1,8.0*!,10.3,6.7,9.0*
COc1ccc([C@H]2CN(Cc3ccccc3)C(=O)[C@@H]2CC(=O)Nc2ccccc2)cc1,/,/,-2.6,/,/,/
CCCNC(=O)C1(C)CCCN(C(=O)c2ccc3snnc3c2)C1 (configuration not stated),/,/,3.3,/,/,/
COc1ccc(-c2cn3cccc(C)c3n2)cc1Br,4.5,5.8,8.4*,3.1,119.6*,37.5*
COc1ccc(CC(C)NCC(O)c2ccc(O)c(NC=O)c2)cc1 (configuration not stated),/,/,8.0*!,/,16.1,26.6*
ClC(/C=N/n1cnnc1)=C/c1ccccc1,0.3,-68.1,7.8*,1.1,58.6*,30.3*
CC1(C(=O)NS(=O)(=O)c2ccccc2OC(F)(F)F)CCN1C(=O)c1ccccc1 (configuration not stated),/,/,1.2,/,/,/
CC(C)CNC(=O)c1ccccc1NC(=O)c1ccccc1N(C)S(=O)(=O)c1ccccc1,-2.6,7.5,13.2*,-0.6,11.5,2.5
CCNC(=O)C1(C)CCCN(Cc2ccc(-n3ccnc3)cc2)C1 (configuration not stated),/,/,0.5,/,/,/
O=c1ccn(C2CCCCC2)c(=O)[nH]1,/,/,2.1,/,/,/
c1ccc2c(c1)nnn2-c1ncnc2sccc12,-0.7,-14.5,10.2*,4.3,93.1*,30.6*
Cc1cc(C)nc(NS(=O)(=O)c2ccc(NC(=O)C3COc4ccccc4O3)cc2)n1 (configuration not stated),1.5,8.8,0.1,0.5,/,/
O=C(Nc1nc(-c2cccs2)cs1)c1ccc(Cl)s1,15.8,0.6,1.7,6.6,/,/
COc1ccc(N2C(=O)C3CCCN3C2c2cccc(Br)c2)cc1 (configuration not stated),-3.7,18.8,12.1*,0.9,18.7,8.8*
Cc1ccc(N2C(=O)CS(=O)C(c3ccccc3)C2=O)cc1C (configuration not stated),9.3,3.8,8.2*,15.9,58.1*,16.4*
COc1ccccc1NC(=O)Nc1nnc([C@H]2C[C@H](O)[C@@H](CO)O2)s1,/,/,0.2,/,/,/
CC(C)c1ccc2nc(N)sc2c1,1.0,10.7,7.4,4.3,/,/
